Assay results: PubChem BioAssay AID624307 (The Scripps Research Institute Molecular Screening Center, 2012)
Activity calls are given as the source filed them.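 Rule for the calls: active = relative luminescence ratio of 1.25 or more at any tested dose; inactive = ratio below 1.25 at every tested dose.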

Assay: increased StAR-luc signal, DAX-1/SF-1 cells – cell-based, luminescence, HEK293, powder samples, assay provider, counter-screen for DAX1 inhibitor project, dose response (AID 624307)
Method in brief: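 Material: HEK293 transfectants with DAX-1, SF-1 and StAR-luciferase reporter / Compound dosing: 100 µM single dose plus three-point 1:2 series from 50 µM / Technique: luciferase luminescence from StAR promoter reporter / Read-out: luminescence relative to DMSO / Replication: triplicate per concentration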

Row | Compound | outcome
1 | COc1ccc(OC)c(C(C)NC(=O)c2cccc(C)c2)c1 (centres undefined) | inactive
2 | O=C(Nc1ccc2c(c1)OCO2)c1ccc2ccccc2c1 | inactive
3 | O=C(Nc1ccc2c(c1)OCO2)c1cccs1 | inactive
4 | CSc1ccccc1C(=O)Nc1ccc2c(c1)OCO2 | inactive
5 | O=C(Nc1ccc2c(c1)OCO2)c1ccc(C2SCC(=O)N2Cc2ccco2)cc1 (centres undefined) | inactive
6 | COc1ccc(OC)c(C(C)NC(=O)c2ccc(Cl)cc2)c1 (centres undefined) | inactive
7 | Cn1c(=O)n(C)c2cc(C(=O)Nc3ccc4c(c3)OCO4)ccc21 | inactive
8 | COc1ccc(OC)c(C(C)NC(=O)c2ccc3c(c2)OCCO3)c1 (centres undefined) | inactive
9 | Cc1occc1C(=O)Nc1ccc2c(c1)OCO2 | inactive
10 | O=C(Cc1cccs1)Nc1ccc2c(c1)OCO2 | inactive
11 | COc1ccc(OC)c(C(C)NC(=O)c2cccc3ccccc23)c1 (centres undefined) | inactive
12 | COc1cccc(C(=O)Nc2ccc3c(c2)OCCO3)c1 | inactive
13 | O=C(Nc1ccc2c(c1)OCO2)c1ccc(C2SCC(=O)N2Cc2ccccc2)cc1 (centres undefined) | inactive
14 | CN(C)c1cccc(C(=O)Nc2ccc3c(c2)OCCO3)c1 | inactive
15 | CSc1ccccc1C(=O)Nc1ccc2c(c1)OCCO2 | inactive
16 | COc1ccc(OC)c(C(C)NC(=O)c2ccccc2F)c1 (centres undefined) | inactive
17 | COc1ccc(OC)c(C(C)NC(=O)c2ccccc2)c1 (centres undefined) | inactive
18 | COc1cccc(C(=O)NC(C)c2cc(OC)ccc2OC)c1 (centres undefined) | inactive
19 | COc1ccc(OC)c(C(C)NC(=O)c2cccc(F)c2)c1 (centres undefined) | inactive
20 | COc1ccc(OC)c(C(C)NC(=O)c2ccccc2Cl)c1 (centres undefined) | inactive
21 | COc1ccc(OC)c(C(C)NC(=O)c2ccc(F)cc2)c1 (centres undefined) | inactive
22 | COc1ccc(OC)c(C(C)NC(=O)c2ccc(C(C)(C)C)cc2)c1 (centres undefined) | inactive
23 | Cn1c(=O)n(C)c2cc(C(=O)Nc3ccc4c(c3)OCCO4)ccc21 | inactive
24 | COc1cccc(C(=O)Nc2ccc3c(c2)OCO3)c1 | inactive
25 | COc1ccc(OC)c(C(C)NC(=O)c2ccc(C)cc2)c1 (centres undefined) | inactive
26 | Cc1cc(C(=O)Nc2ccc3c(c2)OCO3)cs1 | inactive
27 | COc1ccc(OC)c(C(C)NC(=O)c2ccccc2C)c1 (centres undefined) | inactive
28 | O=C(Nc1ccc2c(c1)OCCO2)c1ccc2ccccc2c1 | inactive
29 | COc1ccc(OC)c(C(C)NC(=O)c2c(F)cccc2Cl)c1 (centres undefined) | inactive
